Data reported in paper PMC3377097 (EMBO Molecular Medicine, 2011).

Columns and labels:
[1] = target: human recombinant DP4 (Homo sapiens, UniProt P27487); assay: Degradation of MCPs by DP4; type: biochemical; conditions: for N-terminal truncation by recombinant human DP4: 10 µg/ml in 25 mM Tris/HCl pH 7.6; for truncation by DP4: mature state bearing a pE-residue
How it was run: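 Recombinant CCL2, CCL7, CCL8 and CCL13 (Gln- and pGlu-forms) were either pre-incubated with recombinant human QC (0.6 µg/ml) for 2 h at 30°C and then incubated with recombinant human DP4, or incubated with DP4 alone. Truncation products were read by linear-mode MALDI-TOF-MS in positive ion mode over 2000–20,000 amu, summing at least 6 × 100 laser pulses.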

[2] = tested on: ApoE3*Leiden mice; assay: Cuff-induced accelerated atherosclerosis; type: in vivo
[3] = tested on: C57BL/6J mice; assay: Thioglycollate-induced peritonitis; type: in vivo; conditions: oral gavage; for level of ICAM1 and CCR2: cells of the peritoneal lavage
[4] = target: murine isoQC (Mus musculus, UniProt Q8BH73); assay: isoQC inhibition, Ki-values at pH 8; type: biochemical
[5] = target: human isoQC (Homo sapiens, UniProt Q9NXS2); assay: isoQC inhibition, Ki-values at pH 8; type: biochemical
[6] = target: murine QC (Mus musculus, UniProt Q9CYK2); assay: QC inhibition, Ki-values at pH 8; type: biochemical
[7] = tested on: models of Alzheimer's disease; conditions: high doses for up to 6 months ref Schilling et al, 2008; cited from earlier work
[8] = tested on: THP-1 cells; assay: TransWell chemotaxis assay; type: cell-based, human; conditions: THP-1 monocytes, 2 h migration
How it was run: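 THP-1 cells were grown in RPMI with 10% FBS and 50 µg/ml gentamicin at 37°C and 5% CO2, with mycoplasma checks. Cells at 1 × 10^6 per 100 µl RPMI1640 went into the upper chamber of 5 µm-pore TransWells, with chemoattractant below and serum-free RPMI as negative control. After 2 h at 37°C, 70 mM EDTA released bound cells (15 min, 37°C). Migrated cells were counted by cell counter or by FACS against 5000 Trucount beads.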

[9] = tested on: LPS-stimulated THP-1 cells; assay: CCL2 expression in LPS-stimulated THP-1 cells; type: cell-based, human; conditions: increasing concentrations
[10] = tested on: LPS-stimulated primary glia cells; assay: CCL2 gene expression; type: cell-based, murine; conditions: doses of 0.625 and 2.5 µM
How it was run: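 Primary glia came from newborn C57BL/6J pups at postnatal day 1. Brains were triturated, strained at 100 and 40 µm, and 6 × 10^5 cells were seeded on poly-L-lysine in DMEM/F12 with 5% FBS and 0.05% gentamicin at 37°C and 5% CO2. Medium was renewed at day 7, and cells (about 85% astrocytes, 15% microglia) were used 12 days after seeding. After LPS stimulation, RNA went to random-primed cDNA and SYBR Green qPCR (comparative quantitation), n = 3–4, ANOVA/Tukey.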

[11] = tested on: human primary macrophages; assay: pE1-CCL2 secreted from LPS-stimulated primary macrophages; type: cell-based
How it was run: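 Human PBMCs were separated on an LSM 1077 density gradient and grown overnight at 37°C and 5% CO2. Adherent monocytes/macrophages were detached with accutase, plated at 1 × 10^5 cells/well and stimulated with 1 µg/ml LPS (E. coli O55:B5) for 24 h. Medium pE1-CCL2 was measured by sandwich ELISA: capture with 25 ng/well goat anti-hMCP-1 (overnight, 4°C), samples 2 h at room temperature, TMB read at 450 nm minus 550 nm.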

[12] = tested on: murine primary macrophages; assay: pE1-CCL2 secreted from LPS-stimulated primary macrophages; type: cell-based
How it was run: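 Blood was drawn by cardiac puncture into heparin from isoflurane-anaesthetised (2%) mice. PBMCs were separated on an LSM 1077 gradient, grown overnight, and adherent cells were detached with accutase and plated at 1 × 10^5 cells/well. Cells were stimulated with 1 µg/ml LPS (E. coli O55:B5) for 24 h. Medium pE1-CCL2 was measured by ELISA with 50 ng/well rabbit anti-mJE capture (coated 4–7 days, 4°C), read at 450 nm minus 550 nm.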

[13] = tested on: LPS-stimulated primary murine glia cells; assay: total-CCL2 and pE1-CCL2 ELISA of LPS-stimulated primary glia cells; type: cell-based; conditions: varying doses
[14] = target: CCR2 (Homo sapiens, UniProt P41597); assay: CCR2 receptor internalization assay; type: cell-based; conditions: human THP-1 monocytes, 45 min at 37°C, FACS
How it was run: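 THP-1 cells were maintained in RPMI with 10% FBS and 50 µg/ml gentamicin at 37°C, 5% CO2, and checked for mycoplasma. 6 × 10^5 cells were exposed in serum-free RPMI 1640 to N-terminal CCL2 variant ligands, then harvested into cold PBS. They were Fc-blocked for 10 min at 4°C and stained 30 min at 4°C with PE anti-CCR2 or IgG2B isotype control. After a PBS wash, they were analysed by flow cytometry.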

[15] = Degradation of CCL2 in human plasma; type: in vitro ADME; conditions: incubation with human plasma
How it was run: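 CCL2(Q1-76) was incubated with human plasma, either directly or after pre-incubation with recombinant human QC. N-terminal cleavage products were read by linear-mode MALDI-TOF-MS in positive ion mode over 2000–20,000 amu, calibrated with insulin and myoglobin. Each spectrum sums at least 6 × 100 laser pulses.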

[16] = 2 days after surgery, drinking water 2.4 mg/ml

Chain of human recombinant DP4 (P27487 whole entry, the tested form may be a part): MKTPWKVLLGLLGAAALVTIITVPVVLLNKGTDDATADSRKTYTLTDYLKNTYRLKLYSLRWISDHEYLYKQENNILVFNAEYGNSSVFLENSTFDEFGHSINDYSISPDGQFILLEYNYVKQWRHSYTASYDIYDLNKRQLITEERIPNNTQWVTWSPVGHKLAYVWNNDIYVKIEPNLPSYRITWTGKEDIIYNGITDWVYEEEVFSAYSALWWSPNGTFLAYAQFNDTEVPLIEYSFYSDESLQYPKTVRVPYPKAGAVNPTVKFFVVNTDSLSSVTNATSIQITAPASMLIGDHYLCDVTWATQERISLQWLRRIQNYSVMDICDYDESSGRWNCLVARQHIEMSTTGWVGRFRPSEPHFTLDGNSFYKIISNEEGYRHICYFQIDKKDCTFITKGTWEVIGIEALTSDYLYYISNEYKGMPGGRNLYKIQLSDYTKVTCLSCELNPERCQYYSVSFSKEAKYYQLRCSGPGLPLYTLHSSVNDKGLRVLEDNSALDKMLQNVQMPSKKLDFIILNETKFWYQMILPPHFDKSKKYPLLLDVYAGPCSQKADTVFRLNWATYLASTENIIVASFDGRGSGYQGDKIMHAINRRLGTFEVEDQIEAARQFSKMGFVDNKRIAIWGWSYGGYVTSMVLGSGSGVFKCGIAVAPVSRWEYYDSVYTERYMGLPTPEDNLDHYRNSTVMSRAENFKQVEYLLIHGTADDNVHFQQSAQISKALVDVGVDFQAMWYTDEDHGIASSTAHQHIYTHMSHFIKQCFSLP
Chain of human isoQC (Q9NXS2 whole entry): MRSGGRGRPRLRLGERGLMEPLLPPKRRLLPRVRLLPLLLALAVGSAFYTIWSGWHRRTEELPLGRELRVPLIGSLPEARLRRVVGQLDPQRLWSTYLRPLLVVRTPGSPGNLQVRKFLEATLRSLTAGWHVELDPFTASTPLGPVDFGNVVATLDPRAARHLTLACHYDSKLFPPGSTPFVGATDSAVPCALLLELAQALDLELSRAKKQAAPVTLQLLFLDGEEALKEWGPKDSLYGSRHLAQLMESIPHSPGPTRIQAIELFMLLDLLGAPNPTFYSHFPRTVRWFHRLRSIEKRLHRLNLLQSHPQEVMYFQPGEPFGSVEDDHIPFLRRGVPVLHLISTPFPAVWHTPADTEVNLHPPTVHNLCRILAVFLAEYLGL
Chain of murine QC (Q9CYK2 36-362): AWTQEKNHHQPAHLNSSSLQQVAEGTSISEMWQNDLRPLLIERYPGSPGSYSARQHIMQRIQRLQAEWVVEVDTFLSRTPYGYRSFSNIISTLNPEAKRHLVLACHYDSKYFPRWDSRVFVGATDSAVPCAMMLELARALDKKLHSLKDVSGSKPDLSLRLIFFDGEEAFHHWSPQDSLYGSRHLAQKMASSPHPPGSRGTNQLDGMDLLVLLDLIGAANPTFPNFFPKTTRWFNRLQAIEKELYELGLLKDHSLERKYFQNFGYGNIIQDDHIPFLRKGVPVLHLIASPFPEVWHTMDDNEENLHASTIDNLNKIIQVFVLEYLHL
Chain of murine isoQC (Q8BH73 whole entry): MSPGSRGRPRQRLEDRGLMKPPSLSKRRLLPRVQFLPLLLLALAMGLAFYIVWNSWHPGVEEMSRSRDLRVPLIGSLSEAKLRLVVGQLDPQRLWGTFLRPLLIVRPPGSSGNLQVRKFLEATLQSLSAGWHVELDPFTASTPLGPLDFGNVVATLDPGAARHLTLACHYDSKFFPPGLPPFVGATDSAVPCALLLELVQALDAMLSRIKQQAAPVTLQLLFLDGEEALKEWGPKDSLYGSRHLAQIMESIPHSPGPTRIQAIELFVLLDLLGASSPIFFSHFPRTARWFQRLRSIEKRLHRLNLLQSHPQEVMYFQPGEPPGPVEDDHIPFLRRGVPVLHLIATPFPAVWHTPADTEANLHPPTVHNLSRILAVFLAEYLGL
Chain of CCR2 (P41597 whole entry): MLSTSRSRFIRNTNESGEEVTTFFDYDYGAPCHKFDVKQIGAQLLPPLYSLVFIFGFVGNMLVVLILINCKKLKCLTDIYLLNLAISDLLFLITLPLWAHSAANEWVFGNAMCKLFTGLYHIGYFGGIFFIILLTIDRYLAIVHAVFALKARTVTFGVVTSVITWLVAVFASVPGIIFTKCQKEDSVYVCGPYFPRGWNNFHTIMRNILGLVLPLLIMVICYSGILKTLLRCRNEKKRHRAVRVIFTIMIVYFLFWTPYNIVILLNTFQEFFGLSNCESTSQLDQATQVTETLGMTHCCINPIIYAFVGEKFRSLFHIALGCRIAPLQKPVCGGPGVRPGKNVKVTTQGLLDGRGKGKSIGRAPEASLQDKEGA

Molecule: CCL2(Q^1-76): recombinant human CCL2 possessing an N-terminal glutaminyl residue (immature form)
- N-terminal truncation by recombinant human DP4 [1]: susceptible to cleavage

Molecule: COc1ccc(NC(=S)NCCCn2ccnc2)cc1OC [PQ50, 1-(3-(1H-Imidazol-1-yl)propyl)-3-(3,4-dimethoxyphenyl)thiourea]
- area of the media ([2]; 2 weeks after surgery): reduced
- total area within the outer diameter of the vessel segment, area of the interna, number of foam cells ([2]; 2 weeks after surgery): did not affect
- CCL2-immunopositive area ([2]; 2 weeks after surgery, treated vs untreated): did not differ
- reduction of monocytes at the cuffed vessel segments [2, 16]: 67%
- reduction of total adhering cells at the cuffed vessel segments [2, 16]: 45%
- gene expression of CCL2, CCL7, IL-6 and TNF-alpha in cells of the peritoneal lavage [3]: without changing
- number of monocytes after stimulation with thioglycollate [3]: reduced the number of monocytes
- level of ICAM1 and CCR2 [3]: unchanged
- Ki [4]: 246 nM
- Ki [5]: 236 nM
- Ki [6]: 170 nM
- toxicity [7]: without overt signs of toxicity

Molecule: CCL2(D^3-76): DP4-cleavage product of CCL2
- monocyte attraction (chemotaxis) [8]: shift to higher concentrations needed to elicit chemotaxis

Molecule: CCL7: recombinant human CCL7, MCP family member
- truncation by DP4 [1]: protected against truncation

Molecule: CCCOc1ccc(C2C(=O)NC(=O)N2c2ccc3[nH]cnc3c2)cc1 (centres unmarked) [PQ529, 1-(1H-benzo[d]imidazol-5-yl) -5-(4-propoxyphenyl) imidazolidine-2,4-dione]
- CCL2 expression [9]: did not show an effect
- CCL2 mRNA [10]: slight but significant increase
- gene expression of CCL2, CCL7, IL-6 and TNF-alpha in cells of the peritoneal lavage [3]: without changing
- number of monocytes after stimulation with thioglycollate [3]: reduced the number of monocytes
- level of ICAM1 and CCR2 [3]: unchanged
- pE^1-CCL2 secreted [11]: reduced
- pE^1-CCL2 secreted [12]: reduced
- concentration of pE^1-CCL2 [13]: decreased the concentration of pE^1-CCL2 dose-dependently

Molecule: CCL2(pE^1-76): mature human CCL2 with N-terminal pyroglutamate residue
- N-terminal truncation by recombinant human DP4 [1]: prevented N-terminal truncation
- CCR2 internalization [14]: most potent
- N-terminal degradation in human plasma [15]: completely resistant to cleavage
- monocyte attraction (chemotaxis) [8]: highest efficacy

Molecule: CCL13: recombinant human CCL13, MCP family member
- truncation by DP4 [1]: protected against truncation

B1: CCL8: recombinant human CCL8 (MCP-2) (protein, UniProt P80075 24-99, looked up)
C-C motif chemokine 8: QPDSVSIPITCCFNVINRKIPIQRLESYTRITNIQCPKEAVIFKTKRGKEVCADPKERWVRDSMKHLDQIFQNLKP
- truncation by DP4 [1]: protected against truncation
